The values below come from ChEMBL document CHEMBL1151705, “Novel azalides derived from 16-membered macrolides. Part II: Isolation of the linear 9-formylcarboxylic acid and its sequential macrocyclization with an amino alcohol or an azidoamine” (2008).

Test [1] deals with Streptococcus pyogenes. The test can be described thus: Antimicrobial activity against Streptococcus pyogenes 3 expressing mefA after 20 hrs by agar dilution method. The test is classed as functional. Summed up:
(§1)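 Streptococci, H. influenzae and M. catarrhalis were precultured on blood agar plates. Suspensions of about 10⁶ CFU/ml were inoculated onto sensitivity disk agar supplemented with 5% horse blood and incubated at 37 °C for 20 h. MIC was read as the lowest drug concentration with no visible growth.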
A general note: Agar dilution tests growth on a series of plates holding different concentrations.

Test [2] deals with Haemophilus influenzae. The test can be described thus: Antimicrobial activity against drug-susceptible Haemophilus influenzae 1 after 20 hrs by agar dilution method. The test is classed as functional. Put shortly: as §1
Test [3] deals with Streptococcus pyogenes. The test can be described thus: Antimicrobial activity against drug-susceptible Streptococcus pyogenes 1 after 20 hrs by agar dilution method. The test is classed as functional. Put shortly: as §1
For test [4], the system named is Haemophilus influenzae. The test can be described thus: Antimicrobial activity against drug-susceptible Haemophilus influenzae 2 after 20 hrs by agar dilution method. The test is classed as functional. Put shortly:
as §1

Test [5] concerns Staphylococcus aureus. The test can be described thus: Antimicrobial activity against drug-susceptible Staphylococcus aureus 2 after 20 hrs by agar dilution method. The test is classed as functional. Put shortly:
(§2)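 Agar dilution MIC. S. aureus seed culture was grown in sensitivity test broth. Cell suspension (about 10⁶ CFU/ml) was inoculated onto sensitivity disk agar with 5% horse blood and incubated at 37 °C for 20 h. MIC was the lowest drug concentration that prevented visible growth.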

Test [6] concerns Staphylococcus aureus. The test can be described thus: Antimicrobial activity against Staphylococcus aureus 5 expressing inducible ermB after 20 hrs by agar dilution method. The test is classed as functional. Summed up:
as §2

Test [7] deals with Streptococcus pneumoniae. The test can be described thus: Antimicrobial activity against drug-susceptible Streptococcus pneumoniae DP1 Type1 after 20 hrs by agar dilution method. The test is classed as functional. Put shortly:
as §1

For test [8], the system named is Moraxella catarrhalis. The test can be described thus: Antimicrobial activity against drug-susceptible Moraxella catarrhalis 1 after 20 hrs by agar dilution method. The test is classed as functional. Summed up:
as §1

In test [9] the test system is Streptococcus pneumoniae. The test can be described thus: Antimicrobial activity against Streptococcus pneumoniae 9 expressing mefA after 20 hrs by agar dilution method. The test is classed as functional. Put shortly: as §1
Test [10] concerns Haemophilus influenzae. The test can be described thus: Antimicrobial activity against drug-susceptible Haemophilus influenzae 4 after 20 hrs by agar dilution method. The test is classed as functional. Put shortly: as §1
Test [11] deals with Staphylococcus aureus. The test can be described thus: Antimicrobial activity against drug-susceptible Staphylococcus aureus 3 after 20 hrs by agar dilution method. The test is classed as functional. Summed up:
as §2

For test [12], the system named is Staphylococcus aureus. The test can be described thus: Antimicrobial activity against drug-susceptible Staphylococcus aureus 209P JC-1 after 20 hrs by agar dilution method. The test is classed as functional. Summed up: as §2
The subject of test [13] is Moraxella catarrhalis. The test can be described thus: Antimicrobial activity against drug-susceptible Moraxella catarrhalis 2 after 20 hrs by agar dilution method. The test is classed as functional. Summed up: as §1
Test [14] concerns Staphylococcus aureus. The test can be described thus: Antimicrobial activity against Staphylococcus aureus 6 expressing inducible ermC after 20 hrs by agar dilution method.
For test [15], the system named is Streptococcus pneumoniae. The test can be described thus: Antimicrobial activity against drug-susceptible Streptococcus pneumoniae 2 after 20 hrs by agar dilution method. The test is classed as functional. Summed up: as §1
The subject of test [16] is Streptococcus pneumoniae. The test can be described thus: Antimicrobial activity against drug-susceptible Streptococcus pneumoniae 3 after 20 hrs by agar dilution method. The test is classed as functional. Put shortly: as §1
Test [17] has as its system Streptococcus pneumoniae. The test can be described thus: Antimicrobial activity against Streptococcus pneumoniae 10 expressing mefA after 20 hrs by agar dilution method. The test is classed as functional. Summed up:
as §1

The subject of test [18] is Streptococcus pneumoniae. The test can be described thus: Antimicrobial activity against Streptococcus pneumoniae 8 expressing inducible ermB after 20 hrs by agar dilution method. The test is classed as functional. Summed up: as §1
In test [19] the test system is Streptococcus pneumoniae. The test can be described thus: Antimicrobial activity against Streptococcus pneumoniae 7 expressing inducible ermB after 20 hrs by agar dilution method. The test is classed as functional. Summed up:
as §1

Test [20] relates to Haemophilus influenzae. The test can be described thus: Antimicrobial activity against drug-susceptible Haemophilus influenzae 3 after 20 hrs by agar dilution method. The test is classed as functional. Put shortly:
as §1

Test [21] concerns Streptococcus pneumoniae. The test can be described thus: Antimicrobial activity against Streptococcus pneumoniae 4 constitutively expressing ermB after 20 hrs by agar dilution method. The test is classed as functional. The conditions noted are these: Streptococcus pneumoniae, 20 h; read-out: MIC. Put shortly:
as §1

Test [22] deals with Streptococcus pneumoniae. The test can be described thus: Antimicrobial activity against Streptococcus pneumoniae 5 constitutively expressing ermB/mefA after 20 hrs by agar dilution method. The test is classed as functional. The note with it: Streptococcus pneumoniae, 20 h; read-out: MIC. Put shortly: as §1
Test [23] relates to Streptococcus pyogenes. The test can be described thus: Antimicrobial activity against Streptococcus pyogenes 2 constitutively expressing ermB after 20 hrs by agar dilution method. The test is classed as functional. Summed up: as §1
The subject of test [24] is Streptococcus pneumoniae. The test can be described thus: Antimicrobial activity against Streptococcus pneumoniae 6 constitutively expressing ermB after 20 hrs by agar dilution method. The test is classed as functional. The conditions noted are these: Streptococcus pneumoniae, 20 h; read-out: MIC. Summed up:
as §1

The subject of test [25] is Staphylococcus aureus. The test can be described thus: Antimicrobial activity against Staphylococcus aureus 6 expressing inducible ermB after 20 hrs by agar dilution method. The test is classed as functional. Summed up:
as §2

The subject of test [26] is Staphylococcus aureus. The test can be described thus: Antimicrobial activity against Staphylococcus aureus 4 constitutively expressing ermA after 20 hrs by agar dilution method. The test is classed as functional. Summed up: as §2
The mark [27] stands for this setting: Haemophilus influenzae, 20 h, read-out: MIC.
Setting [28] is: Streptococcus pneumoniae, 20 h, read-out: MIC.
[29] abbreviates: Staphylococcus aureus, 20 h, read-out: MIC.

Molecules are shown by their SMILES. Values after ≈ are worked out from the molar mass of the structure shown. Some results are limits rather than exact numbers.

In the case of `CCOC(=O)[C@H]1[C@H](C)O[C@@H](O[C@H]2[C@H](N(C)C)[C@@H](O)[C@H](O[C@H]3[C@@H](CC=O)C[C@@H](C)[C@@H](O)CN(C)CCC(C/C=C/c4ccnc5ccccc45)NC(=O)C[C@@H](OC(=O)CC)[C@@H]3OC)O[C@@H]2C)C[C@@]1(C)O` (stereo in doubt), the MIC was found to be 2 µg/mL (≈ 2.06 µM) in the test on Streptococcus pyogenes [1]; 64 µg/mL (≈ 65.9 µM) in the test with Haemophilus influenzae [2]; 0.5 µg/mL (≈ 0.515 µM) in the test with Streptococcus pyogenes [3]; 4 µg/mL (≈ 4.12 µM) against Haemophilus influenzae [4]; 8 µg/mL (≈ 8.24 µM) with Staphylococcus aureus [5]; 2 µg/mL (≈ 2.06 µM) against Staphylococcus aureus [6]. In addition, the MIC amounted to 0.25 µg/mL (≈ 0.257 µM) against Streptococcus pneumoniae [7]; 8 µg/mL (≈ 8.24 µM) in the test on Moraxella catarrhalis [8]; 0.5 µg/mL (≈ 0.515 µM) against Streptococcus pneumoniae [9]; 16 µg/mL (≈ 16.5 µM) in the test on Haemophilus influenzae [10]; 2 µg/mL (≈ 2.06 µM) in the test on Staphylococcus aureus [11]; 4 µg/mL (≈ 4.12 µM) in the test with Staphylococcus aureus [12]. The MIC against Moraxella catarrhalis [13] was 4 µg/mL (≈ 4.12 µM); with Staphylococcus aureus [14], 4 µg/mL (≈ 4.12 µM); against Streptococcus pneumoniae [15] it was 0.25 µg/mL (≈ 0.257 µM).
With `CCOC(=O)[C@H]1[C@H](C)O[C@@H](O[C@H]2[C@H](N(C)C)[C@@H](O)[C@H](O[C@H]3[C@@H](CC=O)C[C@@H](C)[C@@H](O)CN(C)CCC(/C=C/Cc4ccnc5ccccc45)NC(=O)C[C@@H](OC(=O)CC)[C@@H]3OC)O[C@@H]2C)C[C@@]1(C)O` (stereo in doubt), the MIC was found to be 2 µg/mL (≈ 2.06 µM) against Streptococcus pyogenes [1]; 32 µg/mL (≈ 32.9 µM) in the test with Haemophilus influenzae [2]; 0.25 µg/mL (≈ 0.257 µM) with Streptococcus pneumoniae [16]; 0.5 µg/mL (≈ 0.515 µM) with Streptococcus pyogenes [3]; 0.25 µg/mL (≈ 0.257 µM) in the test with Streptococcus pneumoniae [17]; 1 µg/mL (≈ 1.03 µM) in the test on Haemophilus influenzae [4]. For the same molecule, the MIC against Staphylococcus aureus [5] is 4 µg/mL (≈ 4.12 µM); in the test on Staphylococcus aureus [6], 2 µg/mL (≈ 2.06 µM); in the test on Streptococcus pneumoniae [7], 0.13 µg/mL (≈ 0.134 µM); in the test on Moraxella catarrhalis [8], 4 µg/mL (≈ 4.12 µM); in the test on Streptococcus pneumoniae [9], 0.25 µg/mL (≈ 0.257 µM); in the test on Streptococcus pneumoniae [18] it was 64 µg/mL (≈ 65.9 µM). The MIC in the test on Haemophilus influenzae [10] was 16 µg/mL (≈ 16.5 µM); in the test on Streptococcus pneumoniae [19], 64 µg/mL (≈ 65.9 µM); against Staphylococcus aureus [11], 1 µg/mL (≈ 1.03 µM); against Staphylococcus aureus [12] it was 2 µg/mL (≈ 2.06 µM); in the test with Haemophilus influenzae [20], 8 µg/mL (≈ 8.24 µM); in the test on Moraxella catarrhalis [13], 4 µg/mL (≈ 4.12 µM). Moreover, the MIC turned out to be 2 µg/mL (≈ 2.06 µM) against Staphylococcus aureus [14] and 0.25 µg/mL (≈ 0.257 µM) against Streptococcus pneumoniae [15].
On to `CCOC(=O)[C@H]1[C@H](C)O[C@@H](O[C@H]2[C@H](N(C)C)[C@@H](O)[C@H](O[C@H]3[C@@H](CC=O)C[C@@H](C)[C@@H](O)CN(C)CCC(C/C=C/c4cnc5ccccc5c4)NC(=O)C[C@@H](OC(=O)CC)[C@@H]3OC)O[C@@H]2C)C[C@@]1(C)O` (stereo in doubt; form 1), for which the MIC stood at 1 µg/mL (≈ 1.03 µM) in the test with Streptococcus pyogenes [1]; 32 µg/mL (≈ 32.9 µM) in the test on Haemophilus influenzae [2] (setting [27]); 0.13 µg/mL (≈ 0.134 µM) in the test with Streptococcus pneumoniae [16] (setting [28]); 0.25 µg/mL (≈ 0.257 µM) in the test with Streptococcus pyogenes [3] (Streptococcus pyogenes, 20 h, read-out: MIC); 0.13 µg/mL (≈ 0.134 µM) in the test on Streptococcus pneumoniae [17] (setting [28]); 2 µg/mL (≈ 2.06 µM) in the test on Haemophilus influenzae [4] (setting [27]). Also, the MIC was greater than 128 µg/mL in the test on Streptococcus pneumoniae [21]; greater than 128 µg/mL with Streptococcus pneumoniae [22]; 1 µg/mL (≈ 1.03 µM) in the test with Staphylococcus aureus [5] (setting [29]); 0.5 µg/mL (≈ 0.515 µM) with Staphylococcus aureus [6] (setting [29]); 0.06 µg/mL (≈ 0.0618 µM) in the test with Streptococcus pneumoniae [7]; greater than 128 µg/mL in the test with Streptococcus pyogenes [23]. Also, the MIC was greater than 128 µg/mL with Streptococcus pneumoniae [24]; 2 µg/mL (≈ 2.06 µM) against Moraxella catarrhalis [8]; 1 µg/mL (≈ 1.03 µM) against Staphylococcus aureus [25]; 0.13 µg/mL (≈ 0.134 µM) in the test with Streptococcus pneumoniae [9]; greater than 128 µg/mL in the test with Staphylococcus aureus [26]; 32 µg/mL (≈ 32.9 µM) with Streptococcus pneumoniae [18]. Moreover, the MIC with Haemophilus influenzae [10] (setting [27]) was 16 µg/mL (≈ 16.5 µM); against Streptococcus pneumoniae [19] it was 32 µg/mL (≈ 32.9 µM); with Staphylococcus aureus [11] (setting [29]) it was 0.25 µg/mL (≈ 0.257 µM); in the test with Staphylococcus aureus [12] (Staphylococcus aureus, 209P, 20 h, read-out: MIC), 0.5 µg/mL (≈ 0.515 µM); in the test on Haemophilus influenzae [20] (setting [27]), 16 µg/mL (≈ 16.5 µM); in the test on Moraxella catarrhalis [13] (Moraxella catarrhalis, 20 h, read-out: MIC), 2 µg/mL (≈ 2.06 µM). Further, the MIC with Streptococcus pneumoniae [15] (setting [28]) was determined as 0.13 µg/mL (≈ 0.134 µM).
